Data published in PubChem BioAssay AID2655 (Broad Institute, 2010).

Tested on: human platelets, SFLLRN-induced actin polymerization, FITC-phalloidin flow
Test: blockers of PAR1 peptide-driven F-actin formation – cell-based, FITC-phalloidin flow cytometry, human platelets, selectivity assay for platelet granule secretion inhibitor project, late-stage follow-up (AID 2655)
Conditions: at 10 µM; stronger effect = higher value
In short: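 material = Gel-filtered platelets | also added = SFLLRN at 5 µM, or no SFLLRN | compound = single 10 µM compound dose, 0.3% DMSO vehicle | times = 20 min compound, 15 min SFLLRN, 37 °C | technique = FITC-phalloidin flow cytometry in fixed, permeabilized platelets | control set = 0.3% DMSO vehicle samples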

SMILES	inhibition
O=C(Nc1cccc(NC(=O)c2ccccc2Cl)c1)c1ccco1	71.4%
CCCC(=O)Nc1cccc(NC(=O)c2ccccc2Br)c1	80.4%
